Assay [1] deals with Pseudomonas aeruginosa. As to the kind of experiment: Inhibition of biofilm formation of Pseudomonas aeruginosa PaM02 at 128 ug/ml after 24 hrs by crystal violet staining-based ELISA reader analysis. Conditions: PaM02, 24 h. It is filed as functional. The gist of the method:
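Prevention assay: compound at 128 µg/ml final in LB was incubated in polystyrene wells overnight at 4 °C, aspirated, and wells washed with PBS. Wells were seeded with 100 µL of 1.0 × 10^7 CFU/ml inoculum and incubated 24 h at 37 °C. Biofilm was stained with 1% crystal violet, destained with 95% ethanol and read at 570 nm. Inhibition = [(Ac−At)/Ac] × 100 versus LB-preincubated controls.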

Assay [2] has as its system Pseudomonas aeruginosa. Nature of the assay: Antimicrobial activity against Pseudomonas aeruginosa PaM02 at > 128 ug/ml by microtitre plate reader analysis. In kind it is functional, organism-based. The gist of the method:
(§1)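 Clinical mucoid strain grown overnight in LB broth at 37 °C and diluted with saline to OD600 around 1, then 100-fold. Compound in LB was added to an equal volume of cells, giving a final 5.0 × 10^5 CFU/ml and 128 µg/ml compound. Negative control was LB plus the matching DMSO level, with sterility and no-compound wells. Growth was read as turbidity at 600 nm; tobramycin served as positive control.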

The subject of assay [3] is Pseudomonas aeruginosa. Nature of the assay: Bactericidal activity against Pseudomonas aeruginosa PaM02 at 128 ug/ml after 4 hrs by time kill analysis (reference value: 2.322 log10 CFU/ml). In kind it is functional.
The subject of assay [4] is Pseudomonas aeruginosa. As to the kind of experiment: Bactericidal activity against Pseudomonas aeruginosa PaM02 at 128 ug/ml after 8 hrs by time kill analysis (reference value: 2.322 log10 CFU/ml). It is filed as functional.
In assay [5] the test system is Pseudomonas aeruginosa. As to the kind of experiment: Bactericidal activity against Pseudomonas aeruginosa PaM02 at 128 ug/ml after 24 hrs by time kill analysis (reference value: 2.322 log10 CFU/ml). In kind it is functional.
Assay [6] relates to Pseudomonas aeruginosa. Nature of the assay: Bactericidal activity against Pseudomonas aeruginosa PaM02 at 128 ug/ml after 16 hrs by time kill analysis (reference value: 2.322 log10 CFU/ml). In kind it is functional.
The test system of assay [7] is Pseudomonas aeruginosa. As to the kind of experiment: Antimicrobial activity against Pseudomonas aeruginosa PaM02 assessed as growth inhibition at 0.323 umol/ml by microtitre plate reader analysis. It is filed as functional. The gist of the method:
as §1

Assay [8] deals with Pseudomonas aeruginosa. Nature of the assay: Antimicrobial activity against Pseudomonas aeruginosa PaM02 biofilm at 128 ug/ml after 24 hrs by crystal violet staining-based ELISA reader analysis. Conditions: PaM02, 24 h. In kind it is functional. The gist of the method: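 Preformed biofilm was grown from 100 µL of 1.0 × 10^7 CFU/ml inoculum for 24 h at 37 °C in polystyrene wells. Planktonic cells were removed and wells rinsed with PBS. Compound at 128 µg/ml final in LB was added for a further 24 h at 37 °C. Biofilm was stained with 1% crystal violet, destained with 95% ethanol and read at 570 nm. Reduction = [(Ac−At)/Ac] × 100 versus LB/DMSO controls.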

Assay [9] relates to Pseudomonas aeruginosa. As to the kind of experiment: Antimicrobial activity against Pseudomonas aeruginosa PaM02 assessed as growth inhibition at 0.315 umol/ml by microtitre plate reader analysis. It is filed as functional. The gist of the method: as §1
The subject of assay [10] is Pseudomonas aeruginosa. Nature of the assay: Antimicrobial activity against Pseudomonas aeruginosa PaM02 assessed as growth inhibition at 0.245 umol/ml by microtitre plate reader analysis. It is filed as functional. The gist of the method:
as §1

In assay [11] the test system is Pseudomonas aeruginosa. Nature of the assay: Antimicrobial activity against Pseudomonas aeruginosa PaM02 assessed as growth inhibition at 0.008 umol/ml by microtitre plate reader analysis. It is filed as functional. The gist of the method: as §1

Active and inactive are the calls of the source. No cut-off for these calls is given here.

The compound `O=C(/C=C/c1ccc(O)c(O)c1)O[C@@H]1C[C@](O)(C(=O)O)C[C@@H](O)[C@H]1O` [CHLOROGENIC ACID] showed an inhibition at 128 µg/mL with Pseudomonas aeruginosa [1] of 45%. The result with Pseudomonas aeruginosa [2] was inactive.
Consider `C=C(CO[C@@H]1O[C@H](CO)[C@@H](O)[C@H](O)[C@H]1O)[C@@H]1Oc2ccc(C(C)=O)cc2[C@@H]1O`, for which the Activity was 2.136 log10CFU/ml in the assay with Pseudomonas aeruginosa [3], 1.974 log10CFU/ml in the assay on Pseudomonas aeruginosa [4], 1.881 log10CFU/ml in the assay with Pseudomonas aeruginosa [5] and 1.927 log10CFU/ml with Pseudomonas aeruginosa [6]. Further, the “growth inhibition (GI)” value in the assay with Pseudomonas aeruginosa [7] turned out to be 17%. Moreover, the inhibition at 128 µg/mL in the assay with Pseudomonas aeruginosa [8] is 16%.
For the compound `COc1cc(/C=C/c2ccc(O[C@@H]3O[C@H](CO)[C@@H](O)[C@H](O)[C@H]3O)cc2)oc(=O)c1`, the Activity with Pseudomonas aeruginosa [3] is 1.157 log10CFU/ml; in the assay on Pseudomonas aeruginosa [4], 1.103 log10CFU/ml; in the assay on Pseudomonas aeruginosa [5], 1.045 log10CFU/ml; in the assay on Pseudomonas aeruginosa [6] it was 1.055 log10CFU/ml. Further, the “growth inhibition (GI)” value with Pseudomonas aeruginosa [9] is given as 53%.
With `COc1cc([C@H]2Oc3c(OC)cc(CCCO)cc3[C@@H]2CO)ccc1O[C@@H]1O[C@H](CO)[C@@H](O)[C@H](O)[C@H]1O`, the Activity in the assay on Pseudomonas aeruginosa [3] is on record as 2.043 log10CFU/ml; in the assay on Pseudomonas aeruginosa [4], 1.858 log10CFU/ml; in the assay with Pseudomonas aeruginosa [5], 1.765 log10CFU/ml; in the assay on Pseudomonas aeruginosa [6], 1.811 log10CFU/ml. Also, in the assay on Pseudomonas aeruginosa [10], the “growth inhibition (GI)” value was 21%.
In the case of `COc1cc(/C=C/c2ccc(O[C@@H]3O[C@H](COC(=O)CC(C)(O)CC(=O)O)[C@@H](O)[C@H](O)[C@H]3O)cc2)oc(=O)c1` (some centres undefined), the outcome in the assay on Pseudomonas aeruginosa [2] was inactive.
Take `COc1cc2c(c(O[C@@H]3O[C@H](COC(=O)CC(=O)O)[C@@H](O)[C@H](O)[C@H]3O)c1)C(=O)OC2`: the inhibition at 128 µg/mL with Pseudomonas aeruginosa [8] was 27%. Besides, in the assay with Pseudomonas aeruginosa [2], the outcome was inactive.
Turning to `COc1cc(/C=C/c2ccc(O[C@@H]3O[C@H](COC(=O)CC(=O)O)[C@@H](O)[C@H](O)[C@H]3O)cc2)oc(=O)c1`, the outcome with Pseudomonas aeruginosa [2] was inactive.
On to `COc1cc(=O)oc([C@H]2[C@H](c3ccc(O[C@@H]4O[C@H](CO)[C@@H](O)[C@H](O)[C@H]4O)cc3)[C@H](c3cc(OC)cc(=O)o3)[C@H]2c2ccc(O[C@@H]3O[C@H](CO)[C@@H](O)[C@H](O)[C@H]3O)cc2)c1`, for which the outcome with Pseudomonas aeruginosa [2] was inactive.
In the assay on Pseudomonas aeruginosa [8], `C=C(CO)[C@@H]1Oc2ccc(C(C)=O)cc2[C@@H]1O[C@@H]1O[C@H](CO)[C@@H](O)[C@H](O)[C@H]1O` showed an inhibition at 128 µg/mL of 9%. In the assay on Pseudomonas aeruginosa [2], the outcome was inactive.
For the compound `COc1cc2c(c(O[C@@H]3O[C@H](CO)[C@@H](O)[C@H](O)[C@H]3O)c1)C(=O)OC2`, the outcome in the assay on Pseudomonas aeruginosa [2] was inactive.
Turning to `O=C(/C=C/c1ccc(O)c(O)c1)O[C@@H]1C[C@](O)(C(=O)O)C[C@@H](OC(=O)/C=C/c2ccc(O)c(O)c2)[C@H]1O`, the result in the assay on Pseudomonas aeruginosa [2] was inactive.
As to `O=C1OCc2cc(O)cc(O[C@@H]3O[C@H](CO)[C@@H](O)[C@H](O)[C@H]3O)c21`, the result in the assay on Pseudomonas aeruginosa [2] was inactive.
With `NC[C@H]1O[C@H](O[C@H]2[C@H](O)[C@@H](O[C@H]3O[C@H](CO)[C@@H](O)[C@H](N)[C@H]3O)[C@H](N)C[C@@H]2N)[C@H](N)C[C@@H]1O` [TOBRAMYCIN], the “growth inhibition (GI)” value in the assay on Pseudomonas aeruginosa [11] was 100%.
